Results taken from PMC11393732 (RSC Medicinal Chemistry, 2024).

Key:
KDM3A = molecular target: T1, KDM3A (Homo sapiens, UniProt Q9Y4C1); assay: IHC of HCP-1 xenograft tumors, KDM3A; type: in vivo, mice
T1 sequence (Q9Y4C1 1-1321): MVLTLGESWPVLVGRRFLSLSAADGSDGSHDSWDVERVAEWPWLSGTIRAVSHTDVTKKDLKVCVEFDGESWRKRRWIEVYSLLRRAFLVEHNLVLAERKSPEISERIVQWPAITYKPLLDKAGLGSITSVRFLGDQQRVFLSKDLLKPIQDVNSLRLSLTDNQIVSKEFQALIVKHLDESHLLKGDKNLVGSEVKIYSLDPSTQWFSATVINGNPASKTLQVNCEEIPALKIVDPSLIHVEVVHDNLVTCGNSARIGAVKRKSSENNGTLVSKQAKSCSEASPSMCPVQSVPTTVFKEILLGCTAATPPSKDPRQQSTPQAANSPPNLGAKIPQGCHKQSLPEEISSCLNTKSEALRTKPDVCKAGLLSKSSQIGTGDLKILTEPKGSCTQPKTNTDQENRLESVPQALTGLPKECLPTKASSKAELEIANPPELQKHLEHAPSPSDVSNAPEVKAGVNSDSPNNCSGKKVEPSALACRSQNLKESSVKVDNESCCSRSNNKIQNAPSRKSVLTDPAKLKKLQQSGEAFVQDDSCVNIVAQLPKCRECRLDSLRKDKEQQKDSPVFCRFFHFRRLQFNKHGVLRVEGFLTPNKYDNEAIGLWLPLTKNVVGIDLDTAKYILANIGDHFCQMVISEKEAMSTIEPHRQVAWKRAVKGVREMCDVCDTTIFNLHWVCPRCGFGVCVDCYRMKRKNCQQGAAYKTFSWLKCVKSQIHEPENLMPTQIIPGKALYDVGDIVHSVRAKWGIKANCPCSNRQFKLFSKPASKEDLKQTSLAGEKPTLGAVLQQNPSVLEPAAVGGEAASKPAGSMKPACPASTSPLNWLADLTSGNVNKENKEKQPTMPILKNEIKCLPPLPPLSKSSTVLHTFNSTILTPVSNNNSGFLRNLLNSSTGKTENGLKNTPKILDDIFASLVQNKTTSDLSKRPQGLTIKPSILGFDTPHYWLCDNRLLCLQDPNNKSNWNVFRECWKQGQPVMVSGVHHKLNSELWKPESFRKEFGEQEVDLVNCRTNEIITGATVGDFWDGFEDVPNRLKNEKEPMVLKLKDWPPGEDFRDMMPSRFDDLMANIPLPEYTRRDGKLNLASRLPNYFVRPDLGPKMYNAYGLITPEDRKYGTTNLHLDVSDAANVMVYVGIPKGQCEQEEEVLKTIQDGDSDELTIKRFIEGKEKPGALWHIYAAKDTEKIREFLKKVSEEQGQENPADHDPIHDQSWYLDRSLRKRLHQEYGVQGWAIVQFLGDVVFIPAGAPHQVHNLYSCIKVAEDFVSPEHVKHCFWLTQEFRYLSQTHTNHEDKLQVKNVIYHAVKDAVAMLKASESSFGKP
Outline: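 Tumours came from ALDHHigh HCP-1 xenografts in NSG mice given test compound IP (3, 10 or 35 mg kg−1) for 16 days. Paraffin sections were deparaffinised and rehydrated, then antigen-unmasked. Peroxidase blocked; sections blocked 1 h in 10% goat serum. Primary antibody overnight at 4 °C, biotinylated secondary 30 min at RT, avidin–biotin peroxidase detection, hematoxylin counterstain.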

KDM3B = KDM3B (Homo sapiens, UniProt Q7LBC6); assay: IHC of HCP-1 xenograft tumors, KDM3B; type: in vivo, mice; settings: HCP-1 xenograft tumor tissues
KDM3B, sequence (Q7LBC6 whole entry): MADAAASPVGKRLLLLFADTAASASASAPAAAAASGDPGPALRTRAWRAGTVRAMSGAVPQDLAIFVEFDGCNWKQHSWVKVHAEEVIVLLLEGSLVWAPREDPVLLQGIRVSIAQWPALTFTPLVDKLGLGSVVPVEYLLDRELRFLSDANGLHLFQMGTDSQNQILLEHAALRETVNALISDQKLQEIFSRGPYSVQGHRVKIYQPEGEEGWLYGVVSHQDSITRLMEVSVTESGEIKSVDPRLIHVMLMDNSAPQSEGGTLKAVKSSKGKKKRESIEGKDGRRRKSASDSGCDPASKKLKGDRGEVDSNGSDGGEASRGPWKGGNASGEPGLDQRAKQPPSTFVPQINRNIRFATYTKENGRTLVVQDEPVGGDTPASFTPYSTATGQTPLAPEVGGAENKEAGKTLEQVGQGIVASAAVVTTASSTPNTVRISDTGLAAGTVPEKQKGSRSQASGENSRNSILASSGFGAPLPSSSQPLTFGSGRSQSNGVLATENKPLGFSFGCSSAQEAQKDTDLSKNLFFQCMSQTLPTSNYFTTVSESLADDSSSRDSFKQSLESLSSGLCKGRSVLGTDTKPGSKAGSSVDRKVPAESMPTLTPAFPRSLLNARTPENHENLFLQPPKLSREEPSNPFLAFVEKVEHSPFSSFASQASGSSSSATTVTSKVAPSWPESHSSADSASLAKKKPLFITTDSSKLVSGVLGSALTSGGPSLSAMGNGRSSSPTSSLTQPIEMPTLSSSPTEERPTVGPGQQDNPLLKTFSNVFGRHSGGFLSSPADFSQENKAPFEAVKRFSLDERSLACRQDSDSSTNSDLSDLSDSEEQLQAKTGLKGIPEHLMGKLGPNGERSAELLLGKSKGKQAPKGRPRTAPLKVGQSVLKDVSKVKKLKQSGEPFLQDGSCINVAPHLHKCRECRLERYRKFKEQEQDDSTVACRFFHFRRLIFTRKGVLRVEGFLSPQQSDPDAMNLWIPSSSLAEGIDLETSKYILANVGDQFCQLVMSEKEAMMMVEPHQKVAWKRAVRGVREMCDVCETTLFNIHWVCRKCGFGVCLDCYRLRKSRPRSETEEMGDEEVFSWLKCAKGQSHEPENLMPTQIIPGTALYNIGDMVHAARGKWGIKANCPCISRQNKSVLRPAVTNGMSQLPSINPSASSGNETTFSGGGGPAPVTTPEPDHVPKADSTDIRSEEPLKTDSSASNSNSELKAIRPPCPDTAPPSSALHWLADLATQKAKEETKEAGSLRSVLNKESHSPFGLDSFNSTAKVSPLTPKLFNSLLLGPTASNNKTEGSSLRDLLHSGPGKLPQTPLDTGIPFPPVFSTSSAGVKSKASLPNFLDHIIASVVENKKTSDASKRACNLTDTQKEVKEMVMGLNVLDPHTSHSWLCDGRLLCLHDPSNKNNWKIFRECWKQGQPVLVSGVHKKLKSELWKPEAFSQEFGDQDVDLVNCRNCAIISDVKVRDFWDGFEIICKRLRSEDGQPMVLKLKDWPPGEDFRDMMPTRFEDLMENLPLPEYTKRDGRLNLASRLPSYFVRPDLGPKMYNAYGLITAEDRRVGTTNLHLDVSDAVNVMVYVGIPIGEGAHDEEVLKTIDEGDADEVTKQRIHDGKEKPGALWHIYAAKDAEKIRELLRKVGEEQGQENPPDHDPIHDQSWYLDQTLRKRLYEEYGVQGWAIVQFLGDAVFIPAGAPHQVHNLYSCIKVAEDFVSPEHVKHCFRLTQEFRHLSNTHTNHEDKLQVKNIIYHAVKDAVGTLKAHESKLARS

## O=C1CCC(N2C(=O)c3cccc(NCCOCCOCCOCCOCCNC(=O)c4ccc(O)c5ncccc45)c3C2=O)C(=O)N1 (stereo not drawn) [Compound 4, N-(14-((2-(2,6-Dioxopiperidin-3-yl)-1,3-dioxoisoindolin-4-yl)amino)-3,6,9,12-tetraoxatetradecyl)-8-hydroxyquinoline-5-carboxamide]
KDM3A; 35 mg kg^−1
  KDM3A level (IHC) at high dose: slight upregulation of KDM3A
KDM3A; HCP-1 xenograft tumor tissues
  KDM3A degradation in vivo (IHC): confirmed the PROTAC-induced KDM3A and KDM3B degradation in vivo
KDM3B
  KDM3B degradation in vivo (IHC): confirmed the PROTAC-induced KDM3A and KDM3B degradation in vivo
